Test [1] concerns the target Pantothenate synthetase (Mycobacterium tuberculosis (strain ATCC 25618 / H37Rv)) (UniProt P9WIL5). The experiment in a line: Coupled enzyme confirmation of inhibitors against recombinant Mtb PanC (AID 375; call rule not given here;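 further: 0% = full reaction with vehicle and 100% = no enzyme background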). The conditions noted are these: coupled enzyme assay; at 10 µM, stronger effect = higher value.
Test [2] is described as follows: Her2 expression decrease, cell viability multiplex – SKBR3 breast tumor cells, AlphaScreen, ATP viability, primary screen (AID 461;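 active means Her2 level under about 52% in both replicate screens, with viability over 70% of control, limit read from the data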;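 on Her2 level: lower value means less Her2 protein in the cells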;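 on viability: percent of carrier control wells set as 100% viability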). As to conditions: SKBR3 Her2 protein level, 18-24 h, measured here: SKBR3 viability, ATP luminescence, at 10 µM.
In test [3] the target is Receptor tyrosine-protein kinase erbB-2 (Homo sapiens) (UniProt P04626). The description is as above. As to conditions: 18-24 h, at 10 µM, stronger effect = lower value.
Sequence of Receptor tyrosine-protein kinase erbB-2 (Homo sapiens) (P04626 whole entry, looked up): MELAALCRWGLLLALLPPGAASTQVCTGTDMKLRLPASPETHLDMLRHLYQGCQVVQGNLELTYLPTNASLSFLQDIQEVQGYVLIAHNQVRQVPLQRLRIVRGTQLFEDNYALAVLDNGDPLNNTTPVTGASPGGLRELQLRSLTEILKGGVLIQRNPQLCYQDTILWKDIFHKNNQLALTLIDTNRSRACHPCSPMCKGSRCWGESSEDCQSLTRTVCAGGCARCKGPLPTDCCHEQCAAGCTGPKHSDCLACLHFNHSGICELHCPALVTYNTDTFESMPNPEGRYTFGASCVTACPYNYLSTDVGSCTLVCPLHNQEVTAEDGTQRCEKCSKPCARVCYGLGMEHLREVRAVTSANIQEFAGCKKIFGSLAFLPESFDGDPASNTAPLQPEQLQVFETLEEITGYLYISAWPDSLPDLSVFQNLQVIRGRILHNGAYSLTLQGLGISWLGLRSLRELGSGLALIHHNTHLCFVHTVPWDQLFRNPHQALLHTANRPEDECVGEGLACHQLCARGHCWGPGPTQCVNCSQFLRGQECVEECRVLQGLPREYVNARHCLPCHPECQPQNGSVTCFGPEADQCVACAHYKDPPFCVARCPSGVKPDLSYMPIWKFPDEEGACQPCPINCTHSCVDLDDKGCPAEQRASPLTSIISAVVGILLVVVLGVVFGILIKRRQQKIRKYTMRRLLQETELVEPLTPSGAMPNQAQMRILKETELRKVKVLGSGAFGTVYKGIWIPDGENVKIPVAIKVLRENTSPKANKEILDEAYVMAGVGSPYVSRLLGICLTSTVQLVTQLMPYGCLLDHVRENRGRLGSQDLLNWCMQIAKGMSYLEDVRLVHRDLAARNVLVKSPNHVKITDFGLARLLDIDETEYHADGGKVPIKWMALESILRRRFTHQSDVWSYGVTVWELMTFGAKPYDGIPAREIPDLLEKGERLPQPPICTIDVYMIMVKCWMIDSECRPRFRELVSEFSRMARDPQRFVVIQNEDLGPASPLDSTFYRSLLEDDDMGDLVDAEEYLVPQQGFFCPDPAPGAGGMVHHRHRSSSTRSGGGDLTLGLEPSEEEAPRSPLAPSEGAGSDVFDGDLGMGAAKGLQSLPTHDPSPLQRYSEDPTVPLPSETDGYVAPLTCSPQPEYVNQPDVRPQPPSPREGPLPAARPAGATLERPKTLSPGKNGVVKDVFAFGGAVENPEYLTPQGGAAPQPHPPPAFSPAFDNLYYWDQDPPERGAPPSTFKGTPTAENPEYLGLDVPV
Test [4] in a line: reduced viability of SK-BR-3 breast cancer cells – cell-based, 24 h, human, pilot screen (AID 572).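 Further: compound exposure lasted between 18 and 24 h rather than exactly 24 h; 100% = carrier-treated control wells.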 As to conditions: SK-BR-3 viability, CellTiter-Glo luminescence, at 10 µM, stronger effect = lower value. A general note: ATP-based viability assays read luminescence as a measure of living cells.
Test [5] is described as follows: HUVEC growth inhibition – cell-based, human, primary screen (AID 575;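 active means viability at or below 30% in both replicate assays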;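 further: 100% = median of untreated cell wells with 0.1% DMSO on each plate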). The conditions noted are these: HUVEC proliferation, CellTiter-Glo luminescence, 72 h; at 10 µM; stronger effect = lower value. An outline of the steps: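 Material: primary human umbilical vein endothelial cells / Schedule: 72 h exposure, 37 °C, 5% CO2, 30 min RT equilibration / Signal: ATP-based CellTiter-Glo luminescent read / Read-out basis: percent of median DMSO-control luminescence / Control set: 32 DMSO-only cell-control wells (high), 32 MePR drug-control wells (low) per plate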

Test [6] can be described thus: H69AR cell proliferation blockers – human, duplicate replicates, primary screen (AID 580;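 active means viability at or under a set limit in both replicates, limit being median viability minus 3 SD, cut at about 48% in these data, passing the limit was not always enough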;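 further: 100% = mean luminescence of untreated wells and 0% = no signal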). The conditions noted are these: H69AR lung tumor cells viability, ATP luminescence, 72 h; at 10 µM; stronger effect = lower value.
The nature of test [7]: MRP1 drug-resistance reversers in H69AR cells – cell-based, doxorubicin co-treatment, pilot screen (AID 601;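 active means viability loss from added drug above about 55%, and viability with drug at most 40%, in both replicates, limit read from the data, passing the limit was not always enough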). As to conditions: CellTiter-Glo, 72 h, at 10 µM; for differential viability (reversal): stronger effect = higher value.
Test [8] can be described thus: yeast transport mutant growth inhibition pilot in 384-well plates, post-Golgi transport modulator project (AID 636; in the data active means inhibition above about 31%). As to conditions: absorbance 615 nm, about 18 h, stronger effect = higher value.
A short description of test [9]: growth suppression of yeast trafficking mutant, preliminary HTS, modulators of trafficking downstream of Golgi apparatus project, 1536-format plate, OD 615 nm (AID 637; in the data active means inhibition above about 30%). The conditions noted are these: yeast transport mutant growth, absorbance 615 nm, 18 h; stronger effect = higher value.
The mark [10] stands for this setting: H69AR cells + 2 uM doxorubicin, measured here: viability with 2 uM doxorubicin, stronger effect = lower value.
The mark [11] stands for this setting: H69AR cells, compound alone cytotoxicity.

Activity calls are given as the source filed them.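 How the source made its calls, unless noted: active means viability at or below 10% of carrier control in both of two separate runs; inconclusive means viability at or below 10% in only one of the two runs; inactive means the rest.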

This note sets out measurements from PubChem BioAssay.

The inhibition is the relative decrease from the control value, in per cent. Broadly, the viability is a read-out of living cells in per cent, often relative to untreated cells.

Sequence of Pantothenate synthetase (Mycobacterium tuberculosis (strain ATCC 25618 / H37Rv)) (P9WIL5 whole entry, looked up): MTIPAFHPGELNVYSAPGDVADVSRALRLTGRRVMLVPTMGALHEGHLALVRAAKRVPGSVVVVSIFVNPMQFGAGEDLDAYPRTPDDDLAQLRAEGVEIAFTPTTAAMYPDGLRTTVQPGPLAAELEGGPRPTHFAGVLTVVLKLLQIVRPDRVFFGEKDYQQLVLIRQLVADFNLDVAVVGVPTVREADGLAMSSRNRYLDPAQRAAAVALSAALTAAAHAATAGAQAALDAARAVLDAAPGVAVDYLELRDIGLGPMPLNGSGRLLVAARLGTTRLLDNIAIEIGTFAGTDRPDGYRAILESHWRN

Take `Cc1nn(-c2ccccc2)c2c1CC1(C(=O)N(C)C(=O)N(C)C1=O)C1CCCCN21` (configuration not stated): the inhibition is 0% (inactive) in test [1], -4.86% (inactive) in [8] and -2.13% (inactive) in [9]. For the same compound, the viability in test [2] was 97%; in test [4], 97% (inactive); in [5], 91.7% (inactive); in test [6] it was 84.7% (inactive); in [7] (setting [10]), 96.7%; in test [7] (setting [11]), 84.7%. The Her2 level in [3] was 114% (inactive). The differential viability (reversal) in test [7] (H69AR cells + 2 uM doxorubicin) was -12% (inactive).

In the case of `O=C1OCCC1NC1=NCCC1` (configuration not stated), the inhibition in [1] was 0% (inactive); in [8], -0.78% (inactive); in test [9], -5.41% (inactive). Also, the viability in test [2] was 92%; in test [4], 92% (inactive); in test [5] it was 111% (inactive); in [6], 100% (inactive); in test [7] (setting [10]), 87.1%; in test [7] (setting [11]), 100%. Also, in [3], the Her2 level is 91% (inactive). Further, in test [7] (H69AR cells + 2 uM doxorubicin), the differential viability (reversal) is 13.1% (inactive).

For `O=C(O)c1nonc1-c1nonc1C(=O)O`, the inhibition was 0% (inactive) in test [1], -1.97% (inactive) in [8] and 6.39% (inactive) in test [9]. Further, the viability was 99% in [2]; 99% (inactive) in test [4]; 100% (inactive) in test [5]; 99% (inactive) in test [6]; 97.5% in test [7] (setting [10]); 99% in [7] (setting [11]). Further, in test [3], the Her2 level is 114% (inactive). In addition, the differential viability (reversal) in [7] (H69AR cells + 2 uM doxorubicin) is 1.51% (inactive).

Consider `Cc1ccc(C2SCC(=O)Nc3c2c(=O)[nH]n3C2CCOC(C)(C)C2)cc1` (configuration not stated), for which the results for the inhibition in [1], in test [8] and in test [9] were 0% (inactive), -5.66% (inactive) and 5.83% (inactive), respectively. Moreover, the viability was 100% in test [2]; 100% (inactive) in test [4]; 90.9% (inactive) in test [5]; 98.2% (inactive) in [6]; 87% in test [7] (setting [10]); 98.2% in [7] (setting [11]). Also, in test [3], the Her2 level is 92% (inactive). In addition, in [7] (H69AR cells + 2 uM doxorubicin), the differential viability (reversal) was 11.2% (inactive).

As for `CC(C)(C)OC(=O)c1c(N)n(Cc2ccco2)c2nc3ccccc3nc12`, the inhibition in test [1] is 3% (inactive); in [8], 0.79% (inactive); in test [9] it was -6.13% (inactive). Moreover, the viability was 98.5% in [2]; 98.5% (inactive) in test [4]; 62.5% (inactive) in test [5]; 65.4% (inactive) in test [6]; 74.8% in test [7] (setting [10]); 65.4% in test [7] (setting [11]). The Her2 level in test [3] is 76% (inactive). Further, the differential viability (reversal) in test [7] (H69AR cells + 2 uM doxorubicin) is -9.48% (inactive).

In the case of `CN1CCC(N(C)c2ncnc3ccc(Br)cc23)CC1`, the inhibition in [1] is 0% (inactive); in [8], -6.1% (inactive); in test [9] it was 0.79% (inactive). Also, the viability was 100% in test [2]; 100% (inactive) in test [4]; 78.5% (inactive) in [5]; 87.9% (inactive) in [6]; 114% in [7] (setting [10]); 87.9% in [7] (setting [11]). Further, the Her2 level in test [3] was 99.5% (inactive). In [7] (H69AR cells + 2 uM doxorubicin), the differential viability (reversal) was -25.8% (inactive).

For `CC1(C)C(c2ccccc2)=NC(c2cccnc2)N1O` (configuration not stated), the inhibition was 0% (inactive) in test [1], -6.76% (inactive) in test [8] and 5.74% (inactive) in test [9]. For the same compound, the viability in test [2] was 106%; in test [4], 106% (inactive); in [5], 106% (inactive); in test [6], 95.3% (inactive); in test [7] (setting [10]) it was 99.7%; in test [7] (setting [11]), 95.3%. The Her2 level in test [3] is 96% (inactive). Further, in [7] (H69AR cells + 2 uM doxorubicin), the differential viability (reversal) was -4.39% (inactive).

As to `CCCNS(=O)(=O)c1ccc(OCC(=O)N2CCN(Cc3ccccc3)CC2)cc1`, the figures for the inhibition in test [1], in [8] and in test [9] were 0% (inactive), -5.07% (inactive) and 5.97% (inactive), respectively. The viability is 111% (inactive) in test [4]; 86.6% (inactive) in test [5]; 88.6% (inactive) in [6]; 88.2% in test [7] (setting [10]); 88.6% in test [7] (setting [11]). For the same compound, the differential viability (reversal) in [7] (H69AR cells + 2 uM doxorubicin) is 0.375% (inactive).

Take `COc1ccc(CC2C(=O)NC(=O)NC2=O)c(OC)c1`: the figures for the inhibition in [1], in test [8] and in test [9] were 2% (inactive), 2.8% (inactive) and -1.75% (inactive), respectively. Also, the viability was 96.5% in test [2]; 96.5% (inactive) in test [4]; 114% (inactive) in test [5]; 106% (inactive) in [6]; 101% in test [7] (setting [10]); 106% in [7] (setting [11]). For the same compound, the Her2 level in test [3] was 113% (inactive). Moreover, the differential viability (reversal) in [7] (H69AR cells + 2 uM doxorubicin) is 4.86% (inactive).

For `O=c1[nH]c(=O)n(Cc2ccccc2)c(O)c1C=NCCCO`, the inhibition is 8% (inactive) in test [1], -6.13% (inactive) in test [8] and -0.65% (inactive) in test [9]. For the same compound, the viability was 100% in [2]; 100% (inactive) in test [4]; 94.1% (inactive) in [5]; 117% (inactive) in test [6]; 89.9% in test [7] (setting [10]); 117% in test [7] (setting [11]). Also, the Her2 level in [3] was 96.5% (inactive). Moreover, the differential viability (reversal) in test [7] (H69AR cells + 2 uM doxorubicin) was 27.1% (inactive).

As for `Cc1cc(NC(=O)COC(=O)c2c(C)nn(Cc3ccccc3)c2Cl)no1`, the inhibition in test [1] is 0% (inactive); in test [8], -4.27% (inactive); in [9], -8.03% (inactive). The viability was 96% in test [2]; 96% (inactive) in test [4]; 79.2% (inactive) in test [5]; 105% (inactive) in test [6]; 86% in test [7] (setting [10]); 105% in [7] (setting [11]). Also, in test [3], the Her2 level is 102% (inactive). Further, in test [7] (H69AR cells + 2 uM doxorubicin), the differential viability (reversal) was 19% (inactive).

Regarding `CCC(=NCC1CCCO1)c1c(O)n(Cc2ccccc2)c(=O)[nH]c1=O` (configuration not stated), the inhibition was 0% (inactive) in [1], -4.29% (inactive) in [8] and 1.48% (inactive) in [9]. The viability in test [4] was 91% (inactive); in [5] it was 107% (inactive); in test [6], 86.3% (inactive); in test [7] (setting [10]), 86.7%; in test [7] (setting [11]) it was 86.3%. Moreover, the differential viability (reversal) in test [7] (H69AR cells + 2 uM doxorubicin) is -0.335% (inactive).

For the compound `Clc1ccc(CSC(Cn2ccnc2)c2ccc(Cl)cc2Cl)cc1` (configuration not stated), the inhibition in test [1] is 0% (inactive). The viability in test [2] was 136%; in [4] it was 136% (inactive); in test [7] (setting [10]) it was 48.3%; in test [7] (setting [11]), 33.7%. Also, in [3], the Her2 level is 59% (inactive). In test [7] (H69AR cells + 2 uM doxorubicin), the differential viability (reversal) was -14.6% (inactive).

With `CC(=NCc1ccc2c(c1)OCO2)c1c(O)n(C)c(=O)n(C)c1=O`, the figures for the inhibition in test [1], in [8] and in test [9] were 6% (inactive), -4.42% (inactive) and -2% (inactive), respectively. Also, the viability was 94% in test [2]; 94% (inactive) in [4]; 92.8% (inactive) in test [5]; 98% (inactive) in test [6]; 96.9% in [7] (setting [10]); 98% in test [7] (setting [11]). The Her2 level in [3] was 90% (inactive). Besides, the differential viability (reversal) in test [7] (H69AR cells + 2 uM doxorubicin) is 1.15% (inactive).

`CCCCn1c(O)c(C(C)=NCCc2ccccc2)c(=O)[nH]c1=O`: the inhibition in test [1] was 0% (inactive); in test [8] it was -0.26% (inactive); in test [9] it was 9.51% (inactive). Also, the viability is 88.5% in [2]; 88.5% (inactive) in test [4]; 95.6% (inactive) in test [5]; 100% (inactive) in [6]; 95.9% in test [7] (setting [10]); 100% in test [7] (setting [11]). Also, in test [3], the Her2 level was 89.5% (inactive). The differential viability (reversal) in test [7] (H69AR cells + 2 uM doxorubicin) is 4.16% (inactive).
